# Test results: ChEMBL document CHEMBL1132213, “Tyrosine kinase inhibitors. 15. 4-(Phenylamino)quinazoline and 4-(phenylamino)pyrido[d]pyrimidine acrylamides as irreversible inhibitors of the ATP binding site of the epidermal growth factor receptor” (J Med Chem, 1999)
# Several values for one entry are separate records, joined by “and”; a condition that tells them apart may be missing. Equal entries are not always repeated.
# Tests used:
# [1] = biological target: T1, Receptor tyrosine-protein kinase erbB-2 (Homo sapiens, UniProt P04626); test: Inhibition of heregulin-stimulated autophosphorylation of ERBB2 receptor kinase in MDA-MB-453 cells.; type: cell-based
# T1 sequence (P04626 whole entry): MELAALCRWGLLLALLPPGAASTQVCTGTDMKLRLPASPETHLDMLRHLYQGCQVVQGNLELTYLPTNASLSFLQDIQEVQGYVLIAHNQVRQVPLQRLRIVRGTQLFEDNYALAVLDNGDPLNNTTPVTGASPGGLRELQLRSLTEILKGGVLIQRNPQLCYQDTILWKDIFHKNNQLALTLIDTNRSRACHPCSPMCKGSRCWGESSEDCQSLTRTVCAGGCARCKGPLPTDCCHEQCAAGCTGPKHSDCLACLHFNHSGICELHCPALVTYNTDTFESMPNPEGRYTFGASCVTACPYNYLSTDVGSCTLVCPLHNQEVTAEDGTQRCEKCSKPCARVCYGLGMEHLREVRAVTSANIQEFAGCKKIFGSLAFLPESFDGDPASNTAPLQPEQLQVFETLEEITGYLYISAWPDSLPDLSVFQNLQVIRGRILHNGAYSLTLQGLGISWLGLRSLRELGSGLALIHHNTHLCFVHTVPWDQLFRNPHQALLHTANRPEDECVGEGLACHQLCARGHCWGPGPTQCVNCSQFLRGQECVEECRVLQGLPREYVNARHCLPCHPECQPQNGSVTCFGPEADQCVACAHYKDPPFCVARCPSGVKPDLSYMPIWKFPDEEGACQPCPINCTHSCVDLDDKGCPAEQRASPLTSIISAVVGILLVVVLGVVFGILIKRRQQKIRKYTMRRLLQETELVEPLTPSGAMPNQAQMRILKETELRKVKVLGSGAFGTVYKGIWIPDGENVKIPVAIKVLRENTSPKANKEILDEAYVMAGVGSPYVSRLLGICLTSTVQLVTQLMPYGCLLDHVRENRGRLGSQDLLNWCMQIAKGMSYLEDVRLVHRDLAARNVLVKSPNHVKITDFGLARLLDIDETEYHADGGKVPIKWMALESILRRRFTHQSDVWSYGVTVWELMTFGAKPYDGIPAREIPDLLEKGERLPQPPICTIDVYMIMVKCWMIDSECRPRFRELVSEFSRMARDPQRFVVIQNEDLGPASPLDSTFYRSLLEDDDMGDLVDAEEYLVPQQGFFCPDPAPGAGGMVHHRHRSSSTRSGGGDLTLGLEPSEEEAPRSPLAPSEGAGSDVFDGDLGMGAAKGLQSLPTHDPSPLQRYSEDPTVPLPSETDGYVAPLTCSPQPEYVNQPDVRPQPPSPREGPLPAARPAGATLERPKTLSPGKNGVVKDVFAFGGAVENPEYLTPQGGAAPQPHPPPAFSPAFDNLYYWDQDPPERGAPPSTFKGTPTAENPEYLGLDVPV
# Summary of the method: (§1)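 MDA-MB-453 cells in αMEM/F12 with 10% FBS were grown to 90% confluency and held serum-free for 18 h. Cells were treated 1 h with varied inhibitor concentrations, then stimulated 5 min with heregulin (10 ng/mL) and lysed in boiling Laemmli buffer. Read-out was SDS-PAGE and antiphosphotyrosine Western blot with [125I]protein A detection and laser densitometry. IC50 is the average of two experiments.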
# A-431 [2] = test: In vivo activity against A431 xenograft in nude mice, ratio of treated/control median tumor mass at 212 mg/kg peroral dose; type: functional; conditions: dose 12 mg/kg; route intraperitoneal; in the assay text read “12 mg/kg intraperitoneal dose” for “212 mg/kg peroral dose”
# Summary of the method: (§2)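 Nude (NCr nu/nu) mice of 18–22 g were randomized and implanted sc in the right axilla with serially passaged A431 or H125 tumor fragments on day 0. Dosing by average cage weight (6 mice/group) ip or po began at 100–150 mg tumor mass. The ip vehicle was 6% dimethylacetamide/94% 50 mM sodium lactate pH 4.0 suspension; later suspensions used 0.5% methylcellulose. T/C = median treated/control tumor mass ×100% on the last therapy day. T−C = days for tumors to reach 750 mg.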
# NCI-H125 [3] = test: In vivo activity against H125 xenograft in nude mice, ratio of treated/control median tumor mass at 200 mg/kg peroral dose; type: functional; conditions: route oral; summary of the method: as §2
# NCI-H125 [4] = test: In vivo activity against H125 xenograft in nude mice, ratio of treated/control median tumor mass at 9.6 mg/kg peroral dose; type: functional; conditions: route intraperitoneal, in the assay text read “intraperitoneal” for “peroral”
# A-431 [5] = test: Difference in days for treated (T) and control (C) A431 cell tumors to reach 750 mg at 12 mg/kg ip dose; type: functional; conditions: route intraperitoneal; summary of the method: as §2
# Mus musculus [6] = test: Difference in days for treated (T) and control (C) tumors to reach 750 mg at 200 mg/kg ip dose; type: functional; conditions: route intraperitoneal; summary of the method: as §2
# NCI-H125 [7] = test: (§3) In vivo activity against H125 xenograft in nude mice, weight change at 200 mg/kg peroral dose; type: functional, organism-based; parameters: dose 200 mg/kg; summary of the method: as §2
# A-431 [8] = test: In vivo activity against A431 xenograft in nude mice, weight change at 12 mg/kg ip dose; type: functional; conditions: route intraperitoneal; summary of the method: as §2
# NCI-H125 [9] = test: In vivo activity against H125 xenograft in nude mice, weight change at 9.6 mg/kg ip dose; type: functional; conditions: route intraperitoneal
# Summary of the method: (§4)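 NCr nu/nu mice (18–22 g, 6/dose group) implanted sc in the right axilla with serially passaged H125 NSCLC fragments on day 0. Dosing ip by average cage weight as a fine suspension in 6% dimethylacetamide/94% 50 mM sodium lactate pH 4.0, started at tumor mass 100–150 mg. Read-outs were body weight change and treated-minus-control days to reach 750 mg.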
# NCI-H125 [10] = test: Difference in days for treated (T) and control (C) H125 cell tumors to reach 750 mg at 9.6 mg/kg ip dose; type: functional; conditions: route intraperitoneal; summary of the method: as §4
# A-431 [11] = test: In vivo activity against A431 xenograft in nude mice, ratio of treated/control median tumor mass at 40 mg/kg peroral dose; type: functional; conditions: route oral; summary of the method: as §2
# Mus musculus [12] = test: Difference in days for treated (T) and control (C) tumors to reach 750 mg at 200 mg/kg peroral dose; type: functional; conditions: route oral; summary of the method: as §2
# A-431 [13] = test: Difference in days for treated (T) and control (C) A431 cell tumors to reach 750 mg at 40 mg/kg peroral dose; type: functional; conditions: route oral; summary of the method: as §2
# A-431 [14] = test: In vivo activity against A431 xenograft in nude mice, weight change at 40 mg/kg peroral dose; type: functional; conditions: route oral; summary of the method: as §2
# NCI-H125 [15] = test: as §3; type: functional; conditions: route oral; summary of the method: as §2
# [16] = biological target: T2, Epidermal growth factor receptor (Homo sapiens, UniProt P00533)
# T2 sequence (P00533 whole entry): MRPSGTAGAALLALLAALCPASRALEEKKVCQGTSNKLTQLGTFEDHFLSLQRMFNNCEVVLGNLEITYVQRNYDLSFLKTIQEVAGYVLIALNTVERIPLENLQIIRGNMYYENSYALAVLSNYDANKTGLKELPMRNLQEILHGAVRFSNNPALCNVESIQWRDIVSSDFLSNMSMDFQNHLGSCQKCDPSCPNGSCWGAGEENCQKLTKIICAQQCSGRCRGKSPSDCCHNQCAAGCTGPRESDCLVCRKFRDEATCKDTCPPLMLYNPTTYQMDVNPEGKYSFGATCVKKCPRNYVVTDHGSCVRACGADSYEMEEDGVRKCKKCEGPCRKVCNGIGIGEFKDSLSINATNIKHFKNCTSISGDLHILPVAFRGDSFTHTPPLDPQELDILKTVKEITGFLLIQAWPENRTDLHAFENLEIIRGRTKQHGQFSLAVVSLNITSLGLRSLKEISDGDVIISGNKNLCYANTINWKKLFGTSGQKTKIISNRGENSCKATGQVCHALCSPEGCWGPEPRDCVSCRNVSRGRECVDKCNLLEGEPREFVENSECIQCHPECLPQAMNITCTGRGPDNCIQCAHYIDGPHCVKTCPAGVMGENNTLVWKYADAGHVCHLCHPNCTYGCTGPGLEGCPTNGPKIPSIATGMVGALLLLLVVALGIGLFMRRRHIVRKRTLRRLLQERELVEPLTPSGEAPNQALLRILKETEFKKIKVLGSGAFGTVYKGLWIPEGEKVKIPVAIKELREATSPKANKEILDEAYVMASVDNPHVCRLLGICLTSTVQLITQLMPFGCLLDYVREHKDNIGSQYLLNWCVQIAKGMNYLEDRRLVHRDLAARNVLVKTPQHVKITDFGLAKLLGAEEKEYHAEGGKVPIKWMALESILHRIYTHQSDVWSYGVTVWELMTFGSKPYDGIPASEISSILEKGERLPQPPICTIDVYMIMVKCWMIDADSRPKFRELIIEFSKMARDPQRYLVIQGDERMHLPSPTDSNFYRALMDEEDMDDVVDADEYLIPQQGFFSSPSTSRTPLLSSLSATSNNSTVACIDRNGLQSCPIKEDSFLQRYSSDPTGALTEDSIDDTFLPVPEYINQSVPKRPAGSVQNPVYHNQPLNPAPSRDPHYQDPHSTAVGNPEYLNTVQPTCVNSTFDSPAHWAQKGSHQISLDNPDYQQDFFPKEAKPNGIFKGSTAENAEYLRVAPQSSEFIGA
# [17] = biological target: T2, Epidermal growth factor receptor; remark: listed apart in the source
# A-431 [18] = test: In vivo activity against A431 xenograft in nude mice, ratio of treated/control median tumor mass at 150 mg/kg peroral dose; type: functional; conditions: route oral; summary of the method: as §2
# A-431 [19] = test: In vivo activity against A431 xenograft in nude mice, ratio of treated/control median tumor mass at 47 mg/kg ip dose; type: functional; conditions: route intraperitoneal; summary of the method: as §2
# NCI-H125 [20] = test: In vivo activity against H125 xenograft in nude mice, ratio of treated/control median tumor mass at 50 mg/kg ip dose; type: functional; conditions: route intraperitoneal; summary of the method: as §2
# NCI-H125 [21] = test: In vivo activity against H125 xenograft in nude mice, ratio of treated/control median tumor mass at 50 mg/kg peroral dose; type: functional; conditions: route oral; summary of the method: as §2
# A-431 [22] = test: Difference in days for treated (T) and control (C) A431 cell tumors to reach 750 mg at 47 mg/kg ip dose; type: functional; conditions: route intraperitoneal; summary of the method: as §2
# NCI-H125 [23] = test: In vivo activity against H125 xenograft in nude mice, weight change at 50 mg/kg ip dose; type: functional; conditions: route intraperitoneal; summary of the method: as §2
# A-431 [24] = test: In vivo activity against A431 xenograft in nude mice, weight change at 1150 mg/kg peroral dose; type: functional; conditions: dose 150 mg/kg; route oral; in the assay text read “150 mg/kg” for “1150 mg/kg”; summary of the method: as §2
# A-431 [25] = test: In vivo activity against A431 xenograft in nude mice, weight change at 47 mg/kg ip dose; type: functional; conditions: route intraperitoneal; summary of the method: as §2
# A-431 [26] = test: In vivo activity against A431 xenograft in nude mice, ratio of treated/control median tumor mass at 200 mg/kg peroral dose; type: functional; conditions: route oral; summary of the method: as §2
# A-431 [27] = test: (§5) In vivo activity against A431 xenograft in nude mice, weight change at 200 mg/kg peroral dose; type: functional, organism-based; parameters: dose 200 mg/kg; summary of the method: as §2
# A-431 [28] = test: as §5; type: functional; conditions: route oral; summary of the method: as §2
# [29] = biological target: T1, Receptor tyrosine-protein kinase erbB-2; test: Inhibition of heregulin-stimulated autophosphorylation of erbB2 in MDA-MB-453 cells.; type: cell-based; summary of the method: as §1
# A-431 [30] = test: Difference in days for treated (T) and control (C) A431 cell tumors to reach 750 mg at 75 mg/kg ip dose; type: functional; conditions: route intraperitoneal; summary of the method: as §2
# NCI-H125 [31] = test: Difference in days for treated (T) and control (C) tumors to reach 750 mg at 250 mg/kg peroral dose; type: functional; conditions: route oral; summary of the method: as §2
# NCI-H125 [32] = test: In vivo activity against H125 xenograft in nude mice, ratio of treated/control median tumor mass at 250 mg/kg peroral dose; type: functional; conditions: route oral; summary of the method: as §2
# A-431 [33] = test: Difference in days for treated (T) and control (C) A431 cell tumors to reach 750 mg at 260 mg/kg peroral dose; type: functional; conditions: route oral; summary of the method: as §2
# NCI-H125 [34] = test: Difference in days for treated (T) and control (C) H125 cell tumors to reach 750 mg at 50 mg/kg ip dose; type: functional; conditions: route intraperitoneal; summary of the method: as §2
# NCI-H125 [35] = test: In vivo activity against H125 xenograft in nude mice, weight change at 250 mg/kg peroral dose; type: functional; conditions: route oral; summary of the method: as §2
# Mus musculus [36] = test: In vivo activity against tumor xenograft in nude mice, weight change at 75 mg/kg ip dose; type: functional; conditions: route intraperitoneal; summary of the method: as §2
# A-431 [37] = test: In vivo activity against A431 cell tumor xenograft in nude mice at 75 ip mg/kg dose; type: functional; summary of the method: as §2
# A-431 [38] = test: In vivo activity against A431 xenograft in nude mice, weight change at 260 mg/kg peroral dose; conditions: route oral
# A-431 [39] = test: In vivo activity against A431 xenograft in nude mice, ratio of treated/control median tumor mass at 260 mg/kg peroral dose; conditions: route oral
smiles,measurement,setting,value
C=CC(=O)Nc1cc2c(Nc3cccc(Br)c3)ncnc2cn1,IC50,[1],3.9 nM
same,T/C,A-431 [2],17%
same,T/C,NCI-H125 [3]; 200 mg/kg,11% and 20%
same,T/C,NCI-H125 [4],26%
same,T-C,A-431 [5],12 days
same,T-C,Mus musculus [6],24.3 days and 16.5 days
same,Weight change,NCI-H125 [7],Weight gain
same,Weight change,A-431 [8],-2.4 g
same,Weight change,NCI-H125 [9],-1.3 g
same,T-C,NCI-H125 [10],8.7 days
C=CC(=O)Nc1ccc2ncnc(Nc3ccc(F)c(Cl)c3)c2c1,IC50,[1],4.3 nM
same,T/C,A-431 [11],11%
same,T/C,NCI-H125 [3],16%
same,T-C,Mus musculus [12],27.4 days
same,T-C,A-431 [13],20.8 days
same,Weight change,A-431 [14],0 g
same,Weight change,NCI-H125 [15],-0.3 g
same,IC50,[16],3.1 nM
same,IC50,[17],0.75 nM
C=CC(=O)Nc1ccc2ncnc(Nc3cccc(Br)c3)c2c1,IC50,[1],5.7 nM
same,T/C,A-431 [18],2%
same,T/C,A-431 [19],2%
same,T/C,NCI-H125 [20],15%
same,T/C,NCI-H125 [21],8%
same,T-C,A-431 [22],29 days and 15.7 days
same,Weight change,NCI-H125 [23],-1.5 g
same,Weight change,A-431 [24],-1.7 g
same,Weight change,A-431 [25],-1 g
C=CC(=O)Nc1ccc2ncnc(Nc3ccc(F)c(Cl)c3)c2n1,IC50,[1],12 nM
C=CC(=O)Nc1cc2c(Nc3ccc(F)c(Br)c3)ncnc2cn1,IC50,[1],1.1 nM
same,T/C,A-431 [26],13%
same,T/C,NCI-H125 [3],19%
same,T-C,Mus musculus [6],51.1 days and 18.2 days
same,Weight change,A-431 [27],Weight gain
same,Weight change,NCI-H125 [15],-1.8 g
same,IC50,[16],2.1 nM
same,IC50,[17],0.72 nM
C=CC(=O)Nc1ccc2ncnc(Nc3ccc(F)c(Br)c3)c2n1,IC50,[1],26 nM
same,IC50,[16],18 nM
same,IC50,[17],1.2 nM
C=CC(=O)Nc1cc2c(Nc3ccc(F)c(Cl)c3)ncnc2cn1,IC50,[1],3 nM
same,T/C,A-431 [26],12%
same,T/C,NCI-H125 [3],27%
same,T-C,Mus musculus [6],18.3 days and 12.7 days
same,Weight change,A-431 [28],-0.3 g
same,Weight change,NCI-H125 [15],-1.8 g
same,IC50,[16],3.3 nM
same,IC50,[17],0.77 nM
C=CC(=O)Nc1ccc2ncnc(Nc3ccc(Oc4ccccc4)cc3)c2c1,IC50,[1],8.6 nM
C=CC(=O)Nc1cc2c(Nc3cccc(C)c3)ncnc2cn1,IC50,[29],8.8 nM
C=CC(=O)Nc1ccc2ncnc(Nc3ccc(F)c(Br)c3)c2c1,IC50,[1],7.3 nM
same,IC50,[16],2.7 nM
same,IC50,[17],0.69 nM
C=CC(=O)Nc1ccc2c(Nc3cccc(Br)c3)ncnc2c1,IC50,[1],73 nM
same,IC50,[17],0.45 nM
C=CC(=O)Nc1ccc2ncnc(N3CCc4ccc(Br)cc43)c2c1,IC50,[16],9.9 nM
C=CC(=O)Nc1ccc2ncnc(Nc3cccc(C)c3)c2c1,IC50,[1],22 nM
same,T-C,A-431 [30],32.3 days
same,T-C,NCI-H125 [31],10.5 days
same,T/C,NCI-H125 [20],15%
same,T/C,NCI-H125 [32],24%
same,T-C,A-431 [33],28.2 days
same,T-C,NCI-H125 [34],11.9 days
same,Weight change,NCI-H125 [35],-0.1 g
same,Weight change,Mus musculus [36],-2.2 g
same,T/C,A-431 [37],11%
same,Weight change,NCI-H125 [23],0 g
same,Weight change,A-431 [38],-1.3 g
same,T/C,A-431 [39],3%
